Screening results deposited in PubChem by several laboratories.
DAGLB inhibitor – DAGLB lipase inhibitors, primary screen, biochemical, fluorescence, HTS; Diacylglycerol lipase-beta (Homo sapiens), Q8NCG7; HEK293T DAGLB membrane lysate, EnzChek fluorogenic substrate; inhibition, % at 5.17 µM; 340,000 compounds, 0.059% hits; AID 504411, 2011; in the data active = inhibition above about 34%;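 note: 0% = enzyme with vehicle and 100% = wells lacking enzyme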
Target sequence (Q8NCG7 whole entry, looked up): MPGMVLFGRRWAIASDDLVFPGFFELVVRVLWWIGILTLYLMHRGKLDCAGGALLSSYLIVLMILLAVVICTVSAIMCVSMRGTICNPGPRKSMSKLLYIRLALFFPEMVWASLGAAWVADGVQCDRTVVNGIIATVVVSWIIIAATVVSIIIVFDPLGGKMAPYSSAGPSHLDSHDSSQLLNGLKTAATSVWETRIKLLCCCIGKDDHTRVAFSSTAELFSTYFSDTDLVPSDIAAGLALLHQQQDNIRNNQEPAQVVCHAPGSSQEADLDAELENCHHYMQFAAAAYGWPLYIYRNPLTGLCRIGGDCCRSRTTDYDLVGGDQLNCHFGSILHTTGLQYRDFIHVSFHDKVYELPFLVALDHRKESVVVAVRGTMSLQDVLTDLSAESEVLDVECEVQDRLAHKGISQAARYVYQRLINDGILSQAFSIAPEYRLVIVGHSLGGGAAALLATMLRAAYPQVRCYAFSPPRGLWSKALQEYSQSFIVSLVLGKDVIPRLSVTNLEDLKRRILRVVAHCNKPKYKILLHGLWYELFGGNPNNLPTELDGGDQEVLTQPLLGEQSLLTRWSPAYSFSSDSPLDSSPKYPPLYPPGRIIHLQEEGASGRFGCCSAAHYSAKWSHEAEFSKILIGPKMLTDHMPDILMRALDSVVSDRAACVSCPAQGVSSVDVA
Granule exo inh – LAMP-1 surface exposure blockers, TALL-104 cells – cell-based, flow cytometry, MLPCN library, primary screen. inhibition, % at 10 µM. 360,000 compounds, 0.66% hits. AID 651702, 2012. TALL-104 LAMP-1 surface exposure; cells stimulated with thapsigargin and PMA;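 active = inhibition above about 55%, limit read from the data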
ABCB6 inh 2 – ABCB6 transporter inhibitors, primary screen, K562-ABCB6 cells, flow cytometry, MLPCN library. K562-ABCB6 porphyrin accumulation, 1 h; hits give low values. ATP-binding cassette sub-family B member 6 (Homo sapiens), Q9NP58. fluorescence ratio to DMSO, % at 10 µM. 360,000 compounds, 0.19% hits. AID 602162, 2011;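 active = fluorescence ratio to DMSO below 75%, the collection mean minus 3 SD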;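 note: signal is porphyrin accumulated inside mitochondria; 100% equals median channel fluorescence of DMSO control wells; lower ratio means ABCB6 inhibition with less porphyrin fluorescence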
VLA-4 inh – inhibition in human VLA-4 binding assay, primary screen, VLA-4 allosteric modulator project, MLPCN library, flow cytometry, VLA-4 expressing cells; ligand binding flow cytometry; inhibition, % (about 7 µM as worked out from the volumes in the protocol); 330,000 compounds, 0.2% hits; AID 2557, 2010; in the data active = inhibition above about 50%
MT1-MMP act inh – blockers of MT1-MMP proenzyme processing, primary screen, HT1080 RFP-PRO-GFP cells, GFP/RFP fluorescence; 360,000 compounds, 0.061% hits; Matrix metalloproteinase-14 (Homo sapiens), P50281; GFP/RFP ratio fluorescence, overnight; percent of plate control window, DMSO zero; GFP/RFP ratio change, % at 20 µM;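 active = GFP/RFP ratio change of at least 30% with cell ATP level not reduced by more than half and red fluorescence within 50% of control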
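Material – HT1080 RFP-PRO-GFP cells · Control set – DMSO wells and RFP-L50D-GFP cells · Incubation – overnight cell settling, then overnight compound exposure, 37 °C, 5% CO2 · Compound dosing – single-point 20 µM compound, 1% DMSO · Read-out – GFP/RFP fluorescence ratio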
FGF22 binding – binders of human FGF22 protein, primary screen, FGF22 synaptogenesis inhibitor project, biophysical, thermal shift, single point; Fibroblast growth factor 22 (Homo sapiens), Q9HCT0; recombinant FGF22 thermal shift, SYPRO orange fluorescence; percent of sucrose octasulfate shift, DMSO zero; activity (Tm shift, normalised), % at 9.99 µM; 340,000 compounds, 1.5% hits;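 active = mean Tm shift, scaled 0 neutral to 100 positive control, at about 1.3% or above, every replicate too, limit read from the data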
The depositor's hits bear a star; . = not tested or not shown; ! = not active in a repeat. Only some compounds are listed: those with a hit (about 2% of all), similar ones and a draw of the others.

SMILES	DAGLB inhibitor	Granule exo inh	ABCB6 inh 2	VLA-4 inh	MT1-MMP act inh	FGF22 binding
O=C(Cc1ccncc1)Nc1ccc2c(c1)[C@H]1C[C@@H](CC(=O)N3CCOCC3)O[C@@H](CO)[C@H]1O2	.	.	.	.	.	0
O=C(CNC(=O)c1ccccc1F)NCCOc1ccccc1Cl	-4	6	93	9	1	43*
COc1ccc2c3c(n(C)c2c1)[C@H](CO)N(C(=O)c1ccncc1)CC31CN(CC2CC2)C1	.	.	.	.	.	0
O=C(CN(c1ccc2c(c1)OCCO2)S(=O)(=O)c1ccccc1)N1CCN(Cc2ccccc2)CC1	-5	13	102	13	-5	43*
CCCC#Cc1cnc2c(c1)C(=O)N([C@@H](C)CO)C[C@H](C)[C@@H](CN(C)C(=O)c1ccc3c(c1)OCO3)O2	.	.	.	.	.	0
COc1cc(NC(=O)c2ccc3c(c2)OCO3)c2ncccc2c1	-12	1	87	0	3	.
CCOC(=O)/C(=C\c1ccc(C)cc1)NC(=O)c1ccccc1	1	-1	70*	7	-3	0
c1cnc2ncc3sccc3c2c1	-1	0	103	7	0	43*
C[C@@H]1CN([C@@H](C)CO)S(=O)(=O)c2ccc(C#C[C@@H](C)O)cc2O[C@H]1CN(C)C(=O)c1ccncc1	.	.	.	.	.	0
CCCNC(=O)C[C@@H]1CC[C@@H]2[C@H](COc3ccc(NC(=O)c4cccc(Cl)c4)cc3C(=O)N2C)O1	.	.	.	.	.	0
C[C@H](CO)N1C[C@H](C)[C@@H](CN(C)C(=O)Nc2ccc(C(F)(F)F)cc2)Oc2ccc(NC(=O)Nc3ccccc3)cc2C1=O	3	0	97	-17	8	19*!
O=C(Nc1ccccc1)n1cc(-c2ccccn2)c(N2CCOCC2)n1	-1	3	95	4	-2	44*
Cc1ccc(N(CC(=O)NC(C)(C)C)C(=O)CNC(=O)c2cccs2)c(C)c1	-3	0	92	2	-9	43*
CN(C)C(=O)[C@H]1[C@H](CO)[C@H]2Cn3c(ccc(-c4cncnc4)c3=O)[C@H]2N1Cc1ccccc1F	.	.	.	.	.	0
Cc1ccc(C(=O)N/N=C/c2cccc(OC(=O)/C=C/c3ccco3)c2)cn1	.	2	96	2	0	0
COc1cc(CNCCN2CCOCC2)ccc1OCC(=O)NC(C)(C)C	-3	2	107	2	2	43*
O=C(CN1CCN(c2ccc([N+](=O)[O-])cc2)CC1)c1ccccc1	6	18	100	10	1	0
O=C(CSc1nnc(-c2c[nH]c3ccccc23)o1)N(Cc1ccccc1)c1ccc(F)cc1	-2	78*	99	0	-30	.
CCOC(=O)c1cc2c(=Cc3ccc(N(C)C)cc3)c3ccccc3n2[n+]1C	-3	67*	739	.	83	0
Cc1ccc(C(=O)Cc2ccccc2)cc1	-3	-2	112	.	2	44*
C=CCn1c(CNC(=O)c2ccccc2F)nnc1SCc1nc2ccccc2c(=O)[nH]1	-1	1	93	1	2	43*
O=C(OC[C@@H]1[C@H]2c3ccccc3OC1(CO)N=C1SCc3ccccc3CN12)c1ccccc1	.	.	.	.	.	0
C[C@H]1CN([C@@H](C)CO)C(=O)Cc2cc(NS(=O)(=O)c3cccs3)ccc2O[C@H]1CN(C)S(=O)(=O)c1ccc(F)cc1	.	.	.	.	.	0
Cc1ccnc(NC(=O)c2ccc(Cl)cc2Cl)n1	.	.	.	-2	.	43*
C[C@@H]1CN([C@@H](C)CO)C(=O)Cc2cc(NS(=O)(=O)c3ccc(F)cc3)ccc2O[C@H]1CN(C)S(=O)(=O)c1ccccc1	.	.	.	.	.	0
SMILES	DAGLB inhibitor	Granule exo inh	ABCB6 inh 2	VLA-4 inh	MT1-MMP act inh	FGF22 binding
C/C(=N\NC(=O)C1COc2ccccc2O1)c1cc2ccccc2o1 (centres undefined)	-2	4	101	-3	2	44*
COc1ccc(NC(=O)CSC2CC(=O)N(c3ccc4c(c3)OCCO4)C2=O)cc1 (centres undefined)	1	-1	103	26	-6	.
Cc1ccc(Oc2nc3ccccn3c(=O)c2/C=C(\C#N)C(=O)NC2CCS(=O)(=O)C2)c(C)c1 (centres undefined)	-2	79*	101	4	-2	0
CCCNC(=O)Nc1ccc2c(c1)OC[C@H](C)N(C(=O)CC)C[C@H](C)[C@@H](OC)CN(C)C2=O	.	.	.	.	.	0
Cc1ccc(NC(=O)CN2C(=O)NC3(CCCc4ccccc43)C2=O)cc1S(=O)(=O)N1CCOCC1 (centres undefined)	-2	-1	105	10	-2	44*
Cn1c(CNC(=O)c2ccco2)nnc1SCC(=O)Nc1cccc(F)c1	4	-1	93	1	-1	0
CC(OC(=O)c1cccnc1Cl)C(=O)Nc1ccc2c(c1)OCCO2 (centres undefined)	-2	-7	104	2	-1	43*
Cc1noc(C)c1S(=O)(=O)N(C)C[C@H]1Oc2ccc(NC(=O)Cc3ccccc3)cc2CC(=O)N([C@H](C)CO)C[C@@H]1C	.	.	.	.	.	0
C=CCNC(=O)/C(C#N)=C/c1ccccc1Cl	1	-1	102	13	-2	43*
Cc1noc(C)c1S(=O)(=O)Nc1ccc2c(c1)CC(=O)N([C@@H](C)CO)C[C@@H](C)[C@H](CN(C)S(=O)(=O)c1ccc(F)cc1)O2	.	.	.	.	.	0
CCOCCCNC(=O)c1oc2ccc(S(=O)(=O)N3CCOCC3)cc2c1C	0	-11	96	2	0	0
O=C(C[C@@H]1C=C[C@@H](NC(=O)C2CCC2)[C@H](CO)O1)NC1CCC1	.	.	.	.	.	0
Cc1cccc(C)c1NC(=O)CN(C)c1ccc(C(F)(F)F)cn1	1	-10	99	0	3	43*
CC1(C)CCC(C)(C)NC(=S)N1	1	-2	98	18	1	0
CN(Cc1c(C(=O)N/N=C/c2ccccc2)nnn1-c1nonc1N)c1ccccc1	0	1	87	4	1	0
CC(C)NC(=O)N(C)C[C@H]1Oc2ncc(-c3cccc(C#N)c3)cc2C(=O)N([C@H](C)CO)C[C@@H]1C	.	.	.	.	.	0
O=c1cnnc(SCc2ccc([N+](=O)[O-])cc2)[nH]1	-2	8	91	-102	2	43*
CC(/C=C/c1ccccc1)=N\Nc1nc(C)cc(C)n1	-5	-5	102	14	1	.
Cc1ccc(C2=NCCn3c2c2ccc(C(F)(F)F)cc2[n+]3[O-])cc1	4	-12	98	-2	4	43*
CS(=O)(=O)N1CCN(c2ccccc2NC(=S)NC(=O)c2cccs2)CC1	-2	2	107	9	-9	43*
